From PMC11965407 (Translational Psychiatry, 2025)
Entries after “also recorded” stand apart in the source; their conditions may differ. Structures can show the parent of a compound that is named as a salt. Where two headings read alike, the source gives them in different places. One block for each molecule: values may come before it.

Assays:
neuronal Kv7 = details: read-out: IC50, neuronal Kv7 inhibition; cited from earlier work
Kv7.5 [1] = details: read-out: IC50, inhibition of Kv7.5; cited from earlier work
Kv7.1-Kv7.4 channels = details: read-out: IC50, inhibition of Kv7.1-Kv7.4 channels; cited from earlier work
[2] = system: native M-current in hippocampal neurons; test: Native M-current recording in cultured hippocampal neurons; type: cell-based, rat; details: measured at −20 mV
hippocampal neurons = type: cell-based, rat; details: for depolarizing shift of resting membrane potential (RMP): hippocampal neurons
Kv7.2/Kv7.3 channels = Kv7.2/Kv7.3 channels (Homo sapiens, UniProt O43525+O43526); type: cell-based
Outline: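 CHO cells stably expressing Kv7.2/Kv7.3 were grown in F12 with 10% FBS and 600 μg/mL G418. Cells were recorded by amphotericin B (250 μg/mL) perforated patch at room temperature. Internal was KCl 150, MgCl2 5, HEPES 10 mM, pH 7.4; external was NaCl 160, KCl 2.5, MgCl2 1, CaCl2 2, glucose 10, HEPES 20 mM, pH 7.4. Current was measured at 0 mV. Activation used −110 to 30 mV steps (10 mV increments) then 0 mV, with a Boltzmann fit. IC50 came from a logistic fit; τ from a single exponential.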

Kv7.2 channel [3] = biological target: T1, Kv7.2 channel (Homo sapiens, UniProt O43526); test: Single-channel recordings; type: cell-based
Outline: (§1)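 Cell-attached single-channel recording was done at room temperature on transfected HEK293T cells. Pipettes (8–10 MΩ) held bath solution: NaCl 150, KCl 5, MgCl2 1, CaCl2 2, HEPES 10 mM, pH 7.4. Data were […] and filtered at 0.8–1 kHz. Patch potential of 0 mV was set from Vm = RMP − Vpipette, with RMP from current clamp. Open probability and conductance came from all-point amplitude histograms, with recordings before and after drug.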

Kv7.2 channel [4] = biological target: T1, Kv7.2 channel; test: Perforated whole-cell patch-clamp of Kv7.2 current in transfected HEK293T cells; type: cell-based
Outline: (§2)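 Human Kv7.2 or Kv7.5 cDNA in pcDNA3.1 was co-transfected with GFP into HEK293T cells using lipofectamine 2000 and recorded 24 h later. Recording used perforated patch (amphotericin B 250 μg/mL in pipette) with internal KCl 150, MgCl2 5, HEPES 10 mM, pH 7.4, and external NaCl 160, KCl 2.5, MgCl2 1, CaCl2 2, glucose 10, HEPES 20 mM, pH 7.4, at room temperature. IC50 came from a logistic fit, activation curves from Boltzmann fits, and τ values from single exponentials (activation 0 mV, deactivation −120 mV).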

GIRK1/2 channels = details: read-out: IC50, GIRK1/2 channels; cited from earlier work
Kv7.2 D212A channel = Kv7.2 D212A channel (Homo sapiens, UniProt O43526, D212A); test: Whole-cell patch-clamp of Kv7.2 D212A mutant channel; type: cell-based
[5] = biological target: Kv7.2/Kv7.3 single-channels (Homo sapiens, UniProt O43525+O43526); test: Single-channel recordings; type: cell-based; details: paroxetine 3 μΜ
Outline: as §1

W236A Kv7.2 channel = W236A Kv7.2 channel (Homo sapiens, UniProt O43526, W236A); test: Whole-cell patch-clamp of W236A Kv7.2 mutant in HEK293T cells; type: cell-based; details: HEK-293T, read-out: inhibition of W236A Kv7.2 current
Outline: (§3)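 Alanine point mutants of human Kv7.2 were made by site-directed mutagenesis and verified by sequencing. Wild-type or mutant channels were expressed in HEK293T cells and recorded by perforated whole-cell patch clamp at room temperature. Currents were recorded before and after 10 or 30 µM test compound, and inhibition was normalized and compared with wild-type Kv7.2. n = 3–6.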

[6] = biological target: Kv7.2 D212A/Kv7.3 heteromeric channels (Homo sapiens, UniProt O43525+O43526, D212A); test: Whole-cell patch-clamp of Kv7.2 D212A/Kv7.3 heteromeric channels; type: cell-based
Kv7.4 = Kv7.4 (Homo sapiens, UniProt P56696); test: Perforated whole-cell patch-clamp of Kv7.4 current in transfected HEK293T cells; type: cell-based
Sequence of Kv7.4 (P56696 whole entry): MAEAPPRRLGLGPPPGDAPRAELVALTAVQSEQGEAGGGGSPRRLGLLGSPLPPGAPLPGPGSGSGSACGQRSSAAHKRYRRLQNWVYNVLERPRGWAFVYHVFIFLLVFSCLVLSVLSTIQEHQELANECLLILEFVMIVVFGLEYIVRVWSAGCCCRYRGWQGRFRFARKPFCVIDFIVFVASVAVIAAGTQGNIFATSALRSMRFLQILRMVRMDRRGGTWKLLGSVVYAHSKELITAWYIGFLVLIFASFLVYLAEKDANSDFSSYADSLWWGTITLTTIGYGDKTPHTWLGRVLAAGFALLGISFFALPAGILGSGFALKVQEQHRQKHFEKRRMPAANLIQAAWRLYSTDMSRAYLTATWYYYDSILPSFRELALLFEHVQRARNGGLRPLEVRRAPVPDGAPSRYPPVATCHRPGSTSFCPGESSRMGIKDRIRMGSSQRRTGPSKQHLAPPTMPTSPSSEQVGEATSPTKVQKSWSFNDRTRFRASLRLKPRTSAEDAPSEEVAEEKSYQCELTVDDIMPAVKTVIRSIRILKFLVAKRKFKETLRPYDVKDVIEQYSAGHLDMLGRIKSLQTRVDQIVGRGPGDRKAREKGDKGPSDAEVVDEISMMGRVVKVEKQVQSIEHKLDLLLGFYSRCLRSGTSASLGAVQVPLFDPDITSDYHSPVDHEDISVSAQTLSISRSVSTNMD

F304A Kv7.2 channel = test: Whole-cell patch-clamp of F304A Kv7.2 mutant in HEK293T cells; type: cell-based, human; details: 10 or 30 µM paroxetine, vs WT Kv7.2
Outline: as §3

F240A Kv7.2 channel = F240A Kv7.2 channel (Homo sapiens, UniProt O43526, F240A); test: Whole-cell patch-clamp of F240A Kv7.2 mutant in HEK293T cells; type: cell-based; details: HEK-293T, read-out: inhibition of F240A Kv7.2 current
Outline: as §3

L299A Kv7.2 channel = L299A Kv7.2 channel (Homo sapiens, UniProt O43526, L299A); test: Whole-cell patch-clamp of L299A Kv7.2 mutant in HEK293T cells; type: cell-based; details: HEK-293T, read-out: inhibition of F299A Kv7.2 current
Outline: as §3

Kv3.1 channels = details: read-out: IC50, Kv3.1 channels; cited from earlier work
[7] = daily dosage of 20 mg, patients with depression; cited from earlier work
F305A Kv7.2 channel = F305A Kv7.2 channel (Homo sapiens, UniProt O43526, F305A); test: Whole-cell patch-clamp of F305A Kv7.2 mutant in HEK293T cells; type: cell-based; details: 10 or 30 µM paroxetine, vs WT Kv7.2
Outline: as §3

Kv7.5 [8] = biological target: Kv7.5 (Homo sapiens, UniProt Q9NR82); test: Perforated whole-cell patch-clamp of Kv7.5 current in transfected HEK293T cells; type: cell-based
Sequence of Kv7.5 (Homo sapiens, UniProt Q9NR82) (Q9NR82 whole entry): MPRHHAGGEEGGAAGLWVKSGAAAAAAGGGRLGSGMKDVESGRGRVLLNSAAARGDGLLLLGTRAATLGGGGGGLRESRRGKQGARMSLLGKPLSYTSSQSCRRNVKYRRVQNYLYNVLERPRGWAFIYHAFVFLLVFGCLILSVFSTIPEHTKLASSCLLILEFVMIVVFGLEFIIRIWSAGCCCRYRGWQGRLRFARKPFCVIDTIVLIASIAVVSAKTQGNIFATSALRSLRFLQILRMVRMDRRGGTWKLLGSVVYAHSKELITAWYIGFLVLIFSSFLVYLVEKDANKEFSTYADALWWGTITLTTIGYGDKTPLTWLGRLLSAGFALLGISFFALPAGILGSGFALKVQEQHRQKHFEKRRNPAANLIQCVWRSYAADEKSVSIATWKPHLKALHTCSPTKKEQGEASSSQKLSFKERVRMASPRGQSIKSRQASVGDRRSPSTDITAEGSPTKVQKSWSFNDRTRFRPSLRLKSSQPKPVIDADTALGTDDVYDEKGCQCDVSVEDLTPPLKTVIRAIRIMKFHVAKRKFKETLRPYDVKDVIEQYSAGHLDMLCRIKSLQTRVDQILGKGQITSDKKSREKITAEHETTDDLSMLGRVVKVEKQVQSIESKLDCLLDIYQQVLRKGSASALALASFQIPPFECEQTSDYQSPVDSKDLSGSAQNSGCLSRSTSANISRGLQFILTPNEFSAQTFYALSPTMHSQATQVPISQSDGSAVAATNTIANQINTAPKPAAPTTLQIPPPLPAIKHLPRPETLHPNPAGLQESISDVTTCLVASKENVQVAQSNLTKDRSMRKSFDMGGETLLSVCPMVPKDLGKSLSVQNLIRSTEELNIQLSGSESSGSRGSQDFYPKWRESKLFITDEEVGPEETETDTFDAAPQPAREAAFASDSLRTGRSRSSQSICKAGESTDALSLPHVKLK
Outline: as §2

Kv7.1 = Kv7.1 (Homo sapiens, UniProt P51787); test: Perforated whole-cell patch-clamp of Kv7.1 current in transfected HEK293T cells; type: cell-based
Sequence of Kv7.1 (P51787 whole entry): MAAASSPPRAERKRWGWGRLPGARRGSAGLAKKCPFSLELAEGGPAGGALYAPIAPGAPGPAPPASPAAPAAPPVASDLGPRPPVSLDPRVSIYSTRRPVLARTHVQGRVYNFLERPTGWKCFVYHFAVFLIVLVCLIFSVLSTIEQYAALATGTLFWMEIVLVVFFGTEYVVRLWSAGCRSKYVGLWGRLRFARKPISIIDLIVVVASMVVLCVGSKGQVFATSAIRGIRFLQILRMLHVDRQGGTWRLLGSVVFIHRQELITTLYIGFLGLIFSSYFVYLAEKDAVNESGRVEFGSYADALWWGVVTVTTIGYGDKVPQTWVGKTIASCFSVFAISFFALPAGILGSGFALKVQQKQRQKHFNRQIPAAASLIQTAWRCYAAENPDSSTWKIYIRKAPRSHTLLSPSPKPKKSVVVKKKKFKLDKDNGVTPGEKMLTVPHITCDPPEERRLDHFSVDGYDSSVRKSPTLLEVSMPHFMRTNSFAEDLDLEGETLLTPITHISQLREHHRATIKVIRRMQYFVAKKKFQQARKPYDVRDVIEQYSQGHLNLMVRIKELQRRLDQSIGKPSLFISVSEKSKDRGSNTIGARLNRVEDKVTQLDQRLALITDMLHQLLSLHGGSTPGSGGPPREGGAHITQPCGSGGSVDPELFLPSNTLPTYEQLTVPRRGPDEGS

SMILES: CC[C@H](C(=O)Nc1ccccc1N1CCCC1)c1ccccc1 [ML252]
IC50 (neuronal Kv7): 1 to 6 µM

inhibition of Kv7.2/Kv7.3 currents recorded at 0 mV (Kv7.2/Kv7.3 channels; 3 μM, CHO cells, n = 5): 81.4 ± 1.5% | Kv7.2 single-channel open probability (Kv7.2 channel [3]; XE991 3 μΜ, control 0.21 ± 0.02): 0.05 ± 0.01 | Kv7.2 single-channel conductance (Kv7.2 channel [3]; XE991 3 μΜ, control 7.7 ± 0.8 pS): 8.0 ± 0.4 pS
SMILES: O=C1c2ccccc2C(Cc2ccncc2)(Cc2ccncc2)c2ccccc21 [XE991]
IC50 (Kv7.5 [1]): ~60 µM | IC50 (Kv7.1-Kv7.4 channels): 1 to 5 µM | inhibition of M-current ([2]; 3 μΜ): 21.2 ± 2.0% | firings in hippocampal neurons (hippocampal neurons; 3 μM XE991, n = 6): increased firings | depolarizing shift of resting membrane potential (RMP) (hippocampal neurons; 1 μΜ): 6.2 ± 2.2 mV | depolarizing shift of resting membrane potential (RMP) (hippocampal neurons; 3 μΜ): 9.7 ± 1.2 mV

IC50 (Kv7.2 channel [4]): 12.3 ± 6.5 µM | inhibition at 10 µM (Kv7.2 channel [4]; HEK-293T, read-out: inhibition of WT Kv7.2 current): 56.6 ± 2.9% | τdeactivation (−120 mV) of Kv7.2 (Kv7.2 channel [4]; paroxetine 10 μM, control 24.9 ± 10.0 ms): 18.6 ± 6.9 ms | τactivation (0 mV) of Kv7.2 (Kv7.2 channel [4]; paroxetine 10 μM, control 132.6 ± 15.0 ms): 141.7 ± 15.8 ms | V1/2 of Kv7.2 in presence of paroxetine (Kv7.2 channel [4]; paroxetine 10 μM, control −12.0 ± 0.8 mV): −9.1 ± 2.0 mV | IC50 (Kv7.2 D212A channel): 41 ± 5.6 µM | reduction of inhibitory effect by D212A mutation versus wild type (Kv7.2 D212A channel; Kv7.2 D212A vs Kv7.2): approximately three-fold | open probability of Kv7.2/Kv7.3 single-channels ([5]; 0 mV, cell-attached, control 0.28 ± 0.01): 0.13 ± 0.01 | single-channel conductance of Kv7.2/Kv7.3 ([5]; control 10.9 ± 1.1 pS, not altered): 10.4 ± 0.9 pS | inhibition at 10 µM (W236A Kv7.2 channel): 43.8 ± 6.8% | IC50 [6]: 9.2 ± 1.3 µM | reduction of inhibitory effect by D212A mutation versus wild type ([6]; Kv7.2 D212A/Kv7.3 vs Kv7.2/Kv7.3): approximately three-fold | V1/2 of Kv7.4 in presence of paroxetine (Kv7.4; paroxetine 20 μM, control −14.4 ± 3.6 mV): −15.2 ± 4.3 mV | τdeactivation (−120 mV) of Kv7.4 (Kv7.4; paroxetine, control 12.1 ± 1.3 ms): 10.9 ± 1.6 ms | τactivation (0 mV) of Kv7.4 (Kv7.4; paroxetine, control 131.5 ± 23.6 ms): 131.3 ± 22.9 ms | inhibition at 10 µM (F240A Kv7.2 channel): 46.9 ± 9.7% | inhibition at 10 µM (L299A Kv7.2 channel): 59.4 ± 10.4% | IC50 (Kv7.2/Kv7.3 channels): 3.6 ± 0.2 µM | inhibition at 3 µM (Kv7.2/Kv7.3 channels; CHO, read-out: inhibition of Kv7.2/Kv7.3 currents recorded at 0 mV): 62.8 ± 6.5% | τdeactivation (−120 mV) of Kv7.2/Kv7.3 (Kv7.2/Kv7.3 channels; paroxetine 3 μΜ, control 14.4 ± 1.1 ms): 12.6 ± 0.7 ms | τactivation (0 mV) of Kv7.2/Kv7.3 (Kv7.2/Kv7.3 channels; paroxetine 3 μΜ, control 94.5 ± 11.0 ms): 112.8 ± 9.0 ms | V1/2 (half activation voltage) of Kv7.2/Kv7.3 in presence of paroxetine (Kv7.2/Kv7.3 channels; paroxetine 3 μΜ, control −3.9 ± 1.2 mV, not significant): −7.5 ± 3.5 mV | Kv7.2 single-channel open probability (Kv7.2 channel [3]; paroxetine 10 μM, 0 mV, cell-attached, control 0.19 ± 0.01): 0.09 ± 0.01 | Kv7.2 single-channel conductance (Kv7.2 channel [3]; paroxetine 10 μM, control 7.7 ± 0.4 pS): 7.7 ± 0.7 pS | IC50 (Kv7.5 [8]): 37.2 ± 5.2 µM | V1/2 of Kv7.5 in presence of paroxetine (Kv7.5 [8]; paroxetine 20 μM, control −32.7 ± 5.7 mV): −33.6 ± 6.1 mV | τdeactivation (−120 mV) of Kv7.5 (Kv7.5 [8]; paroxetine, control 36.7 ± 1.7 ms): 35.4 ± 5.0 ms | τactivation (0 mV) of Kv7.5 (Kv7.5 [8]; paroxetine, control 77.4 ± 5.3 ms): 79.8 ± 17.6 ms | IC50 (Kv7.1): 71.8 ± 7.9 µM | V1/2 of Kv7.1 in presence of paroxetine (Kv7.1; paroxetine 50 μM, control −3.2 ± 2.1 mV, P < 0.05): 4.6 ± 2.1 mV | τdeactivation (−120 mV) of Kv7.1 (Kv7.1; paroxetine near its IC50, control 39.9 ± 3.3 ms): 27.9 ± 3.6 ms
SMILES: Fc1ccc([C@@H]2CCNC[C@H]2COc2ccc3c(c2)OCO3)cc1 [paroxetine, paroxetine hydrochloride]
IC50 (GIRK1/2 channels): 13.8 ± 2.9 µM | inhibition of M-current ([2]; 3 μΜ): 31.5 ± 4.6% | inhibition of M-current ([2]; 10 μΜ): 52.4 ± 2.0% | reduction of channel sensitivity to paroxetine by F304A mutation (F304A Kv7.2 channel): three-fold | IC50 (Kv3.1 channels): 9.4 ± 0.5 µM | resting membrane potential after drug (hippocampal neurons; 3 μΜ, from −57.2 ± 3.4 mV): −48.6 ± 2.4 mV | resting membrane potential after drug (hippocampal neurons; 10 μΜ, from −62.2 ± 1.7 mV): −48.5 ± 2.0 mV | firing activity of hippocampal neurons in response to current injection (hippocampal neurons; paroxetine at 3 and 10 μΜ): significantly increased | brain concentrations [7]: 2 to 14 µM | effect of F305A mutation on paroxetine-mediated inhibition of Kv7.2 (F305A Kv7.2 channel): no notable effect; also recorded: does not significantly affect
